Reference: ChEMBL document CHEMBL1124636, “3,4-Dihydro-2H-1-benzopyran-2-carboxylic acids and related compounds as leukotriene antagonists” (J Med Chem, 1989)

Key:
[1] = system: Cavia porcellus; assay: (§1) Inhibition of leukotriene D4 induced bronchoconstriction in anesthetized guinea pigs after aerosol administration as 1% solution; assay type: functional
How it was run: (§2)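 Guinea pigs given propranolol 0.1 mg/kg iv 5 min before 5-min ultrasonic nebulizer exposure to aqueous, NaOH-neutralized drug (% w/v) or distilled water, breathing spontaneously. LTD4 50 µg/kg iv 30 s after exposure; tracheal pressure change.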

[2] = target: T1, Cysteinyl leukotriene receptor 1 (Cavia porcellus, UniProt Q2NNR5); assay: Inhibitory activity of compound to block binding of [3H]leukotriene D4 to Cysteinyl leukotriene D4 receptor sites in homogenized guinea pig lung
T1 sequence (Q2NNR5 whole entry): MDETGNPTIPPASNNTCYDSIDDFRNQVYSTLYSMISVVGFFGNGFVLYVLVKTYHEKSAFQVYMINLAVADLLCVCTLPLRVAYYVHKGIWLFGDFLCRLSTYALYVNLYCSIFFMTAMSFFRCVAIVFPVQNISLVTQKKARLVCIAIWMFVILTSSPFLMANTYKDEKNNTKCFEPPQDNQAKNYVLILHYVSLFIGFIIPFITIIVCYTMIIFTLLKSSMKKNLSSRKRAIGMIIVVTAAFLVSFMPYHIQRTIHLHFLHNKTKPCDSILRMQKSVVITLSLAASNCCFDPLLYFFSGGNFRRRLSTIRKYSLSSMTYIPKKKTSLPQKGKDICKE
How it was run: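 Lung from male Hartley guinea pigs (400–500 g), homogenized in sucrose/Tris pH 7.5 with protease inhibitors; 30000g membrane pellet in 10 mM PIPES pH 7.5, 50 mM NaCl. Binding: Tyrode, 0.1% BSA, 1 mM glycine, 1 mM cysteine, 3.5 nM [3H]LTD4, 100–200 µg protein, 20 °C, 30 min; glass-fiber filtration. Nonspecific with 10^-6 M LTD4. Triplicate screen at 10 µM; IC50 by linear regression.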

[3] = system: Cysteinyl leukotriene receptor (Cavia porcellus); assay: Inhibitory activity to block binding of [3H]leukotriene D4 to Cysteinyl leukotriene D4 receptor sites in homogenized guinea pig lung at 10 uM
[4] = system: Cavia porcellus; assay: Inhibition of leukotriene D4 induced bronchoconstriction in anesthetized guinea pigs after intravenous administration; assay type: functional; settings: read-out: ID50 (the source's name)
How it was run: (§3)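 Male Hartley guinea pigs, 400–600 g, urethane 2 g/kg ip, jugular cannula, propranolol 0.1 mg/kg iv 5 min before challenge, succinylcholine 1.2 mg/kg iv, ventilated. Vehicle or drug iv 30 s before LTD4 25 µg/kg iv; tracheal pressure change.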

[5] = system: Cavia porcellus; assay: Inhibition of leukotriene D4 induced bronchoconstriction in anesthetized guinea pigs after intravenous administration at a dose of 10 mg/kg; assay type: functional; settings: for ED50: read-out: ID50 (the source's name); how it was run: as §3
[6] = target: Cysteinyl leukotriene receptor (Cavia porcellus); assay: Inhibitory activity to block binding of [3H]leukotriene D4 to LTD4 receptor sites in homogenized guinea pig lung
[7] = system: Cavia porcellus; assay: as §1; assay type: functional, organism-based; how it was run: as §2
[8] = system: Cysteinyl leukotriene receptor (Cavia porcellus); assay: Inhibitory activity to block binding of [3H]leukotriene D4 to LTD4 receptor sites in homogenized guinea pig lung at 10 uM
[9] = target: Dual specificity calcium/calmodulin-dependent 3',5'-cyclic nucleotide phosphodiesterase 1A (Bos taurus, UniProt P14100); assay: Inhibition of bovine heart Phosphodiesterase 1A
Chain of Dual specificity calcium/calmodulin-dependent 3',5'-cyclic nucleotide phosphodiesterase 1A (P14100 whole entry): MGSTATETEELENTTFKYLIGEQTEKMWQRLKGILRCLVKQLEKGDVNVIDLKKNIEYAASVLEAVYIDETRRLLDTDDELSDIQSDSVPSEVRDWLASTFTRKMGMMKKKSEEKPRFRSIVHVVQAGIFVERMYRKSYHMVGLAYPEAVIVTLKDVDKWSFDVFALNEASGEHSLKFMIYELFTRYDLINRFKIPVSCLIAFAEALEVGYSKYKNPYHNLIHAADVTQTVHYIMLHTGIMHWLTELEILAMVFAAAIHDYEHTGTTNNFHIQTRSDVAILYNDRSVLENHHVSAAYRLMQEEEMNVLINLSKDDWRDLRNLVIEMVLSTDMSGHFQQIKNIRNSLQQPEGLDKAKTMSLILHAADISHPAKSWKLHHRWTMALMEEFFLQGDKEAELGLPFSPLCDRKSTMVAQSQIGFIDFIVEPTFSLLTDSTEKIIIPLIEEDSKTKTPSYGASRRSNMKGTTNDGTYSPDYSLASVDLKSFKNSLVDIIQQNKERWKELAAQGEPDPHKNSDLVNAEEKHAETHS

Row | Structure (SMILES) | Inhibition [1] [%] | IC50 [2] [µM] | inhibition [3] [%] | ED50 [4] [mg/kg] | inhibition in vivo at 10 mg/kg [5] [%] | IC50 [6] [µM] | IC50 [7] [% conc] | inhibition [8] [%] | ED50 [5] [mg/kg] | IC50 [9] [µM]
1 | CCCc1c(OCCCCCCOc2cc3c(cc2C(C)=O)CCC(C(=O)O)O3)ccc(C(C)=O)c1O (stereo not given) | 36 | 5 | 96 | 5 | 66 | – | – | – | – | –
2 | COc1cc(C(=O)NS(=O)(=O)c2ccccc2)ccc1Cn1ncc2ccc(NC(=O)OC3CCCC3)cc21 [ICI-198615] | 99 | – | – | 0.03 | 100 | 0.001 | 0.006 | 98 | – | –
3 | CC(=O)c1ccc(OCCCCCOc2cc3c(cc2C(C)=O)CCC(C(=O)O)O3)cc1O (stereo not given) | 0 | – | – | 5 | 85 | – | – | 0 | – | –
4 | CCCc1c(OCCCCOc2cc3c(cc2C(C)=O)CCC(C(=O)O)O3)ccc(C(C)=O)c1O (stereo not given) | 37 | – | 26 | – | 36 | – | – | – | – | –
5 | CCCc1c(OCCCCCOc2cc3c(cc2Br)CCC(C(=O)O)O3)ccc(C(C)=O)c1O (stereo not given) | 0 | – | 57 | – | 13 | – | – | – | – | –
6 | CCCc1c(OCCCCCOc2cc3c(cc2[N+](=O)[O-])CCC(C(=O)O)O3)ccc(C(C)=O)c1O (stereo not given) | 0 | – | – | – | 18 | – | – | 48 | – | –
7 | CCCc1c(OCCCSc2ccc([C@@H](O)[C@H](C)CC(=O)O)cc2)ccc(C(C)=O)c1O [L-649923] | – | – | – | 6 | 72 | – | – | – | – | –
8 | CCCc1c(O)c(C(C)=O)cc(Cl)c1OCCCCCOc1cc2c(cc1C(C)=O)CCC(C(=O)O)O2 (stereo not given) | 10 | – | 47 | – | 11 | – | – | – | – | –
9 | CCCc1c(OCCCCCOc2cc3c(cc2C(C)=O)CCC(C(=O)O)C3)ccc(C(C)=O)c1O (stereo not given) | 23 | 7 | 65 | – | 51 | – | – | – | 10 | –
10 | CCCc1c(OCCCCc2nnn[nH]2)ccc(C(C)=O)c1O [TOMELUKAST] | 62 | – | – | 5 | 77 | – | 0.4 | – | – | –
11 | CCCc1c(OCCC(C)(C)CCOc2cc3c(cc2C(C)=O)CCC(C(=O)O)O3)ccc(C(C)=O)c1O (stereo not given) | 23 | – | – | – | 15 | 7 | – | 68 | – | –
12 | CCCc1c(OCc2cccc(COc3cc4c(cc3C(C)=O)CCC(C(=O)O)O4)c2)ccc(C(C)=O)c1O (stereo not given) | 28 | 7 | 60 | – | 20 | – | – | – | – | –
13 | CCCc1c(OCCCCCOc2cc3c(cc2C(C)=O)CCC(CCCCC(=O)O)O3)ccc(C(C)=O)c1O (stereo not given) | – | – | – | – | 10 | – | – | 47 | – | –
14 | CCCc1c(OCCCCCOc2ccc3c(c2)OC(C(=O)O)CC3)ccc(C(C)=O)c1O (stereo not given) | 50 | – | 11 | – | 0 | – | 1 | – | – | –
15 | CCCc1c(OCCCOc2cc(NC(=O)c3nn[nH]n3)c(C)cc2Cl)ccc(C(C)=O)c1O [CGP-35949] | – | – | – | – | 49 | 1 | – | 94 | – | –
16 | CCCc1c(OCc2ccccc2CCOc2cc3c(cc2C(C)=O)CCC(C(=O)O)O3)ccc(C(C)=O)c1O (stereo not given) | 12 | – | 26 | – | 24 | – | – | – | – | –

Row | Structure (SMILES) | Inhibition [1] [%] | IC50 [2] [µM] | inhibition [3] [%] | ED50 [4] [mg/kg] | inhibition in vivo at 10 mg/kg [5] [%] | IC50 [6] [µM] | IC50 [7] [% conc] | inhibition [8] [%] | ED50 [5] [mg/kg] | IC50 [9] [µM]
17 | CCCc1c(OCCCCCOc2cc3c(cc2C(C)=O)CCC(CCC(=O)O)O3)ccc(C(C)=O)c1O (stereo not given) | 31 | – | – | – | 86 | 2 | – | 94 | 5 | –
18 | CCCc1c(OCCCCCOc2cc3c(cc2C(C)=O)CCC(C(=O)NS(=O)(=O)c2ccccc2)O3)ccc(C(C)=O)c1O (stereo not given) | 53 | – | – | – | 26 | 2 | 1 | 87 | – | –
19 | CCCc1c(OCCCCCOc2cc(OCC(=O)O)ccc2C(C)=O)ccc(C(C)=O)c1O | 46 | – | – | – | 20 | 5 | 1 | 65 | – | –
20 | CCCc1c(OCCCCCOc2cc3c(cc2C(=O)CC)CCC(C(=O)O)O3)ccc(C(C)=O)c1O (stereo not given) | 60 | – | 52 | – | 7 | – | 0.3 | – | – | –
21 | Cn1c(=O)c2[nH]cnc2n(C)c1=O [THEOPHYLLINE] | – | – | – | – | – | – | – | – | – | 500
22 | CCCc1c(OCCCCCCc2cc3c(cc2C(C)=O)CCC(C(=O)O)O3)ccc(C(C)=O)c1O (stereo not given) | 65 | – | 20 | – | 46 | – | 0.3 | – | – | –
23 | CCCc1c(OCCCCCOc2ccc3c(c2C(C)=O)OC(C(=O)O)CC3)ccc(C(C)=O)c1O (stereo not given) | 1 | – | – | – | 19 | 5 | – | 72 | – | –
24 | CCCc1c(OCCCCCOc2cc3c(cc2C(C)=O)CCC2(CCC(C(=O)O)CC2)O3)ccc(C(C)=O)c1O (stereo not given) | 83 | – | – | – | 32 | 4 | 0.08 | 81 | – | –
25 | CCCc1c(OCCCCCOc2cc3c(cc2C(C)=O)CC(C(=O)O)O3)ccc(C(C)=O)c1O (stereo not given) | 88 | – | 12 | – | 25 | – | 0.04 | – | – | –
26 | CCCc1c(OCCOCCOc2cc3c(cc2C(C)=O)CCC(C(=O)O)O3)ccc(C(C)=O)c1O (stereo not given) | 31 | – | 8 | 10 | 50 | – | – | – | – | –
27 | CC(C)C(C)c1nc2c(=O)[nH]c(=O)[nH]c2[nH]1 (stereo not given) | – | – | – | – | – | – | – | – | – | 100
28 | CCCc1c(OCCCOc2cc3c(cc2C(C)=O)CCC(C(=O)O)O3)ccc(C(C)=O)c1O (stereo not given) | 31 | 6 | 63 | – | 35 | – | – | – | – | –
29 | CCCc1c(OCCCCCOc2cc3c(cc2Cl)CCC(C(=O)O)O3)ccc(C(C)=O)c1O (stereo not given) | 0 | – | – | – | 16 | – | – | 45 | – | –
30 | CCCc1c(OCCCS(=O)(=O)c2ccc(C(=O)CCC(=O)O)cc2)ccc(C(C)=O)c1O [L-648051] | 70 | – | 0 | 6 | 73 | – | 0.7 | – | – | –
31 | CCCc1c(OCCCCCOc2cc3c(cc2C(C)=O)CCC(C)(C(=O)O)O3)ccc(C(C)=O)c1O (stereo not given) | 85 | – | – | 10 | 50 | 6 | 0.2 | 64 | – | –
32 | O=S(=O)(Nc1cccc(OCc2ccc3ccccc3n2)c1)C(F)(F)F [RITOLUKAST] | – | – | – | 4 | 61 | – | – | – | – | –
